{"source": "paper PMC8859974", "about": "(Journal of medicinal chemistry, 2019)", "key": {"[1]": {"tested_on": "bFGF-induced angiogenesis", "settings": "oral or intraperitoneal administration; cited from earlier work"}, "PA-CMG2 interaction [2]": {"molecular_target": "T1, PA-CMG2 interaction (Homo sapiens, UniProt P58335, C175A/R40C)", "T1 sequence (P58335 40-217 R40C/C175A)": "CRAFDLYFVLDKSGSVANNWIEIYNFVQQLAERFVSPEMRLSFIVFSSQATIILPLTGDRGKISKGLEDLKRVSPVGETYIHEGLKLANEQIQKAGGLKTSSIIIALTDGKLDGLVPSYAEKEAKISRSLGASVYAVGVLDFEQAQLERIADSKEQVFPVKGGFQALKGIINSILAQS", "settings": "cited from earlier work"}, "[3]": {"type": "in vivo, mice"}, "EA.hy926 cells": {"tested_on": "EA.hy926 cells", "experiment": "CellASIC microfluidic chemotactic endothelial cell migration", "type": "cell-based", "settings": "Homo sapiens, EA.hy 926, 12 h, read-out: Best fit IC50, chemotactic endothelial cell migration"}, "PA-CMG2 interaction [4]": {"molecular_target": "T1, PA-CMG2 interaction", "experiment": "CMG2-PA FRET assay", "type": "binding", "settings": "for inhibitory effect on CMG2-PA interaction (in words): FRET assay", "outline": "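After AF546 dispensing, 32 nM PA-AF488 solution was added and the mix incubated 4 h. Excitation 485 nm; emission 535 and 595 nm. Artifact-filtered Em595/Em535 FRET ratio was converted to % inhibition against an interaction control (100%) and an EDTA no-interaction control (0%).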"}}}
{"smiles": "O=C(OC[C@H]1O[C@@H](OC(=O)c2cc(O)c(O)c(O)c2)[C@H](OC(=O)c2cc(O)c(O)c(O)c2)[C@@H](OC(=O)c2cc(O)c(O)c(O)c2)[C@@H]1OC(=O)c1cc(O)c(O)c(O)c1)c1cc(O)c(O)c(O)c1", "note": "[compound 1, 1,2,3,4,6-penta-O-galloyl-ß-D-glucopyranose]", "values": [{"measurement": "angiogenesis in the mouse corneal micropocket assay", "setting": "[1]", "value": "inhibits angiogenesis"}, {"measurement": "IC50 of binding to CMG2", "setting": "PA-CMG2 interaction [2]", "value": "submicromolar"}]}
{"smiles": "O=C(OC[C@H]1O[C@@H](OC(=O)c2cc(O)c(O)c(O)c2)[C@@H](OC(=O)c2cc(O)c(O)c(O)c2)[C@@H](OC(=O)c2cc(O)c(O)c(O)c2)[C@@H]1OC(=O)c1cc(O)c(O)c(O)c1)c1cc(O)c(O)c(O)c1", "note": "[compound 8, 1,2,3,4,6-penta-O-galloyl-β-D-mannopyranose]", "values": [{"measurement": "weight loss", "setting": "[3]; 10 mg/kg intraperitoneally, compared to vehicle-treated control animals", "value": "no significant weight loss"}, {"measurement": "signs of toxicity (weight loss, hunched posture, behavioral abnormalities)", "setting": "[3]; treated mice", "value": "no obvious signs of toxicity"}, {"measurement": "IC50", "setting": "EA.hy926 cells", "value": "0.365 ± 0.129", "unit": "µM"}, {"measurement": "affinity for CMG2 relative to the glucose prototype PGG", "setting": "PA-CMG2 interaction [4]; FRET based binding assay", "value": "up to 10 x"}]}
{"smiles": "O=C(O[C@@H]1OC[C@@H](OC(=O)c2cc(O)c(O)c(O)c2)[C@@H](OC(=O)c2cc(O)c(O)c(O)c2)[C@H]1OC(=O)c1cc(O)c(O)c(O)c1)c1cc(O)c(O)c(O)c1", "note": "[compound 10]", "values": [{"measurement": "inhibitory effect on CMG2-PA interaction (in words)", "setting": "PA-CMG2 interaction [4]", "value": "no inhibitory effect"}]}
{"smiles": "O=C(OC[C@@H](OC(=O)c1ccc(O)c(O)c1O)[C@@H]1O[C@H](OC(=O)c2ccc(O)c(O)c2O)[C@H](OC(=O)c2ccc(O)c(O)c2O)[C@H]1OC(=O)c1ccc(O)c(O)c1O)c1ccc(O)c(O)c1O", "note": "[compound 15, α-D-Galactofuranose pentakis(2,3,4-trihydroxybenzoate)]", "values": [{"measurement": "IC50", "setting": "PA-CMG2 interaction [4]", "value": "> 10", "unit": "µM"}]}
{"smiles": "O=C(O[C@H]1OC[C@@H](OC(=O)c2ccc(O)c(O)c2O)[C@@H](OC(=O)c2ccc(O)c(O)c2O)[C@H]1OC(=O)c1ccc(O)c(O)c1O)c1ccc(O)c(O)c1O", "note": "[compound 22, α-D-Ribopiranose tetrakis(2,3,4-trihydroxybenzoate)]", "values": [{"measurement": "inhibitory effect on CMG2-PA interaction (in words)", "setting": "PA-CMG2 interaction [4]", "value": "no inhibitory effect"}]}
{"smiles": "O=C(O[C@@H]1OC[C@@H](OC(=O)c2ccc(O)c(O)c2O)[C@@H](OC(=O)c2ccc(O)c(O)c2O)[C@H]1OC(=O)c1ccc(O)c(O)c1O)c1ccc(O)c(O)c1O", "note": "[compound 23, β-D-Ribopiranose tetrakis(2,3,4-trihydroxybenzoate)]", "values": [{"measurement": "inhibitory effect on CMG2-PA interaction (in words)", "setting": "PA-CMG2 interaction [4]", "value": "no inhibitory effect"}]}
{"smiles": "O=C(OC[C@H]1O[C@H](O[C@H]2[C@H](OC(=O)c3cc(O)c(O)c(O)c3)[C@@H](OC(=O)c3cc(O)c(O)c(O)c3)[C@H](OC(=O)c3cc(O)c(O)c(O)c3)O[C@@H]2COC(=O)c2cc(O)c(O)c(O)c2)[C@H](OC(=O)c2cc(O)c(O)c(O)c2)[C@@H](OC(=O)c2cc(O)c(O)c(O)c2)[C@@H]1OC(=O)c1cc(O)c(O)c(O)c1)c1cc(O)c(O)c(O)c1", "note": "[compound 25, β-D-Maltose octakis(3,4,5-trihydroxybenzoate)]", "values": [{"measurement": "inhibitory effect on CMG2-PA interaction (in words)", "setting": "PA-CMG2 interaction [4]", "value": "did not inhibit CMG2-PA interaction"}]}
{"smiles": "O=C(OC[C@H]1O[C@H](O[C@H]2O[C@H](COC(=O)c3cc(O)c(O)c(O)c3)[C@@H](OC(=O)c3cc(O)c(O)c(O)c3)[C@H](OC(=O)c3cc(O)c(O)c(O)c3)[C@H]2OC(=O)c2cc(O)c(O)c(O)c2)[C@@H](OC(=O)c2cc(O)c(O)c(O)c2)[C@@H](OC(=O)c2cc(O)c(O)c(O)c2)[C@@H]1OC(=O)c1cc(O)c(O)c(O)c1)c1cc(O)c(O)c(O)c1", "note": "[compound 27, α,α-D-Trehalose octakis(3,4,5-trihydroxybenzoate)]", "values": [{"measurement": "inhibitory effect on CMG2-PA interaction (in words)", "setting": "PA-CMG2 interaction [4]", "value": "did not inhibit CMG2-PA interaction"}]}
{"smiles": "O=C(OC[C@H]1O[C@H](O[C@H]2O[C@H](COC(=O)c3ccc(O)c(O)c3O)[C@@H](OC(=O)c3ccc(O)c(O)c3O)[C@H](OC(=O)c3ccc(O)c(O)c3O)[C@H]2OC(=O)c2ccc(O)c(O)c2O)[C@@H](OC(=O)c2ccc(O)c(O)c2O)[C@@H](OC(=O)c2ccc(O)c(O)c2O)[C@@H]1OC(=O)c1ccc(O)c(O)c1O)c1ccc(O)c(O)c1O", "note": "[compound 31, α,α-D-Trehalose octakis(2,3,4-trihydroxybenzoate)]", "values": [{"measurement": "inhibitory effect on CMG2-PA interaction (in words)", "setting": "PA-CMG2 interaction [4]", "value": "did not inhibit CMG2-PA interaction"}]}
{"smiles": "CCCOC(=O)c1cc(O)c(O)c(O)c1", "note": "[propyl gallate]", "values": [{"measurement": "inhibitory activity", "setting": "PA-CMG2 interaction [2]; concentrations up to 300 μM", "value": "do not showed any inhibitory activity"}]}
